The results in this text go back to ChEMBL document CHEMBL4368867 (Medchemcomm, 2018).

The target in one assay is Carbonic anhydrase 1 (Homo sapiens, UniProt P00915). Briefly: Inhibition of human erythrocyte carbonic anhydrase-1 incubated for 15 mins prior to testing by stopped-flow CO2 hydration assay.
Chain of Carbonic anhydrase 1 (P00915 whole entry): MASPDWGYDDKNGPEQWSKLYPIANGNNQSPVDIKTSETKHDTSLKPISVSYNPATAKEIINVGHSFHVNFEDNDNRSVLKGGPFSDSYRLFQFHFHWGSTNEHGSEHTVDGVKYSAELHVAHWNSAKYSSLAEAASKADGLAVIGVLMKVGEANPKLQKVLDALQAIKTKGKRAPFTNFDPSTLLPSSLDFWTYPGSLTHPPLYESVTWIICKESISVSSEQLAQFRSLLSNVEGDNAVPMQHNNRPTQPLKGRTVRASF
Broadly, the IC50 is the concentration at which inhibition is half-maximal. `NS(=O)(=O)c1cccc(NC(=S)NC(=O)c2ccc([N+](=O)[O-])cc2)c1` had an IC50 of 60.5 nM.
`COc1ccccc1C(=O)NC(=S)Nc1ccc(S(N)(=O)=O)cc1` returned a half-inhibitory concentration (IC50) of 267 nM.
In turn, `NS(=O)(=O)c1ccc(NC(=S)NC(=O)c2ccc(Cl)cc2)cc1` gave a concentration for half-maximal inhibition (IC50) of 423 nM.
The same measure, in the same setting: next, `NS(=O)(=O)c1cccc(NC(=S)NC(=O)c2ccccc2)c1`: 867 nM; `COc1ccc(C(=O)NC(=S)Nc2ccc(S(N)(=O)=O)cc2)cc1`: 694 nM; `COc1ccccc1C(=O)NC(=S)Nc1cccc(S(N)(=O)=O)c1`: 44.4 nM.
`NS(=O)(=O)c1cccc(NC(=S)NC(=O)c2ccc(Cl)cc2)c1`: the IC50 stood at 1540 nM.
In the case of `NS(=O)(=O)c1ccc(NC(=S)NC(=O)c2ccccc2Cl)cc1`, the concentration for half-maximal inhibition (IC50) was found to be 661 nM.
As for `NS(=O)(=O)c1cccc(NC(=S)NC(=O)c2ccc(Cl)cc2Cl)c1`, the IC50 amounted to 1340 nM.
`COc1ccc(C(=O)NC(=S)Nc2cccc(S(N)(=O)=O)c2)cc1`: half-maximal inhibition (IC50) required 665 nM.
In the case of `NS(=O)(=O)c1cccc(NC(=S)NC(=O)c2ccccc2Cl)c1`, the IC50 was determined as 773 nM.
On the same count and under the same terms, under `NS(=O)(=O)c1ccc(NC(=S)NC(=O)c2ccc(Cl)cc2Cl)cc1` stands 632 nM.
`NS(=O)(=O)c1ccc(NC(=S)NC(=O)c2ccc([N+](=O)[O-])cc2)cc1` displayed an IC50 of 504 nM.

For a further assay, the species on record is Homo sapiens. Kind of assay: Selectivity ratio of IC50 for recombinant human carbonic anhydrase-2 expressed in Escherichia coli to IC50 for human carbonic anhydrase-9. The method, boiled down:
(§1)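 Ratio of the CA I or CA II IC50 to the CA IX IC50. hCA IX was purified recombinant protein; CA I and CA II were commercial. Enzyme levels were 50 ng µL−1 for CA I, 1 ng µL−1 for CA II and 3 ng µL−1 for CA IX. Inhibitor in DMSO was preincubated with enzyme for 15 min. Activity was read as stopped-flow CO2 hydration or initial 4-nitrophenyl acetate hydrolysis rates. Triplicates per concentration, mean reported.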
As for `COc1ccccc1C(=O)NC(=S)Nc1ccc(S(N)(=O)=O)cc1`, the Ratio IC50 is 6.97.
Take `NS(=O)(=O)c1ccc(NC(=S)NC(=O)c2ccc(Cl)cc2)cc1`: the Ratio IC50 amounted to 3.13.
`NS(=O)(=O)c1cccc(NC(=S)NC(=O)c2ccccc2)c1`: the Ratio IC50 worked out at 6.47.
In the case of `COc1ccc(C(=O)NC(=S)Nc2ccc(S(N)(=O)=O)cc2)cc1`, the Ratio IC50 is 54.4.
On the same count and under the same terms, next, `COc1ccccc1C(=O)NC(=S)Nc1cccc(S(N)(=O)=O)c1`: 0.38; `NS(=O)(=O)c1cccc(NC(=S)NC(=O)c2ccc(Cl)cc2)c1`: 5.67.
Same read-out and setting: next, `NS(=O)(=O)c1ccc(NC(=S)NC(=O)c2ccccc2Cl)cc1`: 6.68; `NS(=O)(=O)c1cccc(NC(=S)NC(=O)c2ccc(Cl)cc2Cl)c1`: 215; `COc1ccc(C(=O)NC(=S)Nc2cccc(S(N)(=O)=O)c2)cc1`: 35.6.
On the same count and under the same terms, under `NS(=O)(=O)c1cccc(NC(=S)NC(=O)c2ccccc2Cl)c1` stands 14.6; under `NS(=O)(=O)c1ccc(NC(=S)NC(=O)c2ccc(Cl)cc2Cl)cc1`, 98.5.
Consider `NS(=O)(=O)c1ccc(NC(=S)NC(=O)c2ccc([N+](=O)[O-])cc2)cc1`, for which the Ratio IC50 was 1560.

The species named for a further assay is Homo sapiens. Briefly: Selectivity ratio of IC50 for human erythrocyte carbonic anhydrase-1 to IC50 for human carbonic anhydrase-9. The method, boiled down: as §1
For `COc1ccccc1C(=O)NC(=S)Nc1ccc(S(N)(=O)=O)cc1`, the Ratio IC50 came to 889.
For the compound `NS(=O)(=O)c1ccc(NC(=S)NC(=O)c2ccc(Cl)cc2)cc1`, the Ratio IC50 was found to be 102.
On the same count and under the same terms, next, `NS(=O)(=O)c1cccc(NC(=S)NC(=O)c2ccccc2)c1`: 33.7.
As to `COc1ccc(C(=O)NC(=S)Nc2ccc(S(N)(=O)=O)cc2)cc1`, the Ratio IC50 came to 1480.
Take `COc1ccccc1C(=O)NC(=S)Nc1cccc(S(N)(=O)=O)c1`: the Ratio IC50 was determined as 0.82.
For the compound `NS(=O)(=O)c1cccc(NC(=S)NC(=O)c2ccc(Cl)cc2)c1`, the Ratio IC50 turned out to be 36.5.
Take `NS(=O)(=O)c1ccc(NC(=S)NC(=O)c2ccccc2Cl)cc1`: the Ratio IC50 amounted to 193.
Take `NS(=O)(=O)c1cccc(NC(=S)NC(=O)c2ccc(Cl)cc2Cl)c1`: the Ratio IC50 came to 304.
Turning to `COc1ccc(C(=O)NC(=S)Nc2cccc(S(N)(=O)=O)c2)cc1`, the Ratio IC50 turned out to be 26.1.
`NS(=O)(=O)c1cccc(NC(=S)NC(=O)c2ccccc2Cl)c1`: the Ratio IC50 is 40.7.
`NS(=O)(=O)c1ccc(NC(=S)NC(=O)c2ccc(Cl)cc2Cl)cc1`: the Ratio IC50 came to 5270.
For the compound `NS(=O)(=O)c1ccc(NC(=S)NC(=O)c2ccc([N+](=O)[O-])cc2)cc1`, the Ratio IC50 stood at 1050.

The next assay deals with Carbonic anhydrase 2 (Homo sapiens, UniProt P00918). Briefly: Inhibition of recombinant human carbonic anhydrase-2 expressed in Escherichia coli incubated for 15 mins prior to testing by stopped-flow CO2 hydration assay.
`NS(=O)(=O)c1cccc(NC(=S)NC(=O)c2ccc([N+](=O)[O-])cc2)c1`: the 50% inhibitory concentration (IC50) came out at 142 nM.
Turning to `COc1ccccc1C(=O)NC(=S)Nc1ccc(S(N)(=O)=O)cc1`, the concentration for half-maximal inhibition (IC50) turned out to be 2.09 nM.
As to `NS(=O)(=O)c1ccc(NC(=S)NC(=O)c2ccc(Cl)cc2)cc1`, the IC50 came out at 12.9 nM.
Still for that read-out and setting: under `NS(=O)(=O)c1cccc(NC(=S)NC(=O)c2ccccc2)c1` stands 167 nM; under `COc1ccc(C(=O)NC(=S)Nc2ccc(S(N)(=O)=O)cc2)cc1`, 25.6 nM.
As to `COc1ccccc1C(=O)NC(=S)Nc1cccc(S(N)(=O)=O)c1`, the IC50 is 20.7 nM.
As to `NS(=O)(=O)c1cccc(NC(=S)NC(=O)c2ccc(Cl)cc2)c1`, the half-inhibitory concentration (IC50) is 240 nM.
With `NS(=O)(=O)c1ccc(NC(=S)NC(=O)c2ccccc2Cl)cc1`, the concentration for half-maximal inhibition (IC50) was 22.9 nM.
With `NS(=O)(=O)c1cccc(NC(=S)NC(=O)c2ccc(Cl)cc2Cl)c1`, the IC50 turned out to be 950 nM.
Same read-out and setting: next, `COc1ccc(C(=O)NC(=S)Nc2cccc(S(N)(=O)=O)c2)cc1`: 908 nM.
Take `NS(=O)(=O)c1cccc(NC(=S)NC(=O)c2ccccc2Cl)c1`: the 50% inhibitory concentration (IC50) was found to be 277 nM.
Still for that read-out and setting: next, `NS(=O)(=O)c1ccc(NC(=S)NC(=O)c2ccc(Cl)cc2Cl)cc1`: 11.8 nM; `NS(=O)(=O)c1ccc(NC(=S)NC(=O)c2ccc([N+](=O)[O-])cc2)cc1`: 749 nM.

In a further assay the target is Carbonic anhydrase 9 (Homo sapiens, UniProt Q16790). Briefly: Inhibition of human carbonic anhydrase-9 incubated for 15 mins prior to testing by stopped-flow CO2 hydration assay.
On to `NS(=O)(=O)c1cccc(NC(=S)NC(=O)c2ccc([N+](=O)[O-])cc2)c1`, for which the IC50 was more than 104 nM.
Compound `COc1ccccc1C(=O)NC(=S)Nc1ccc(S(N)(=O)=O)cc1` had an IC50 of 0.3 nM.
In turn, `NS(=O)(=O)c1ccc(NC(=S)NC(=O)c2ccc(Cl)cc2)cc1` displayed an IC50 of 4.14 nM.
Compound `NS(=O)(=O)c1cccc(NC(=S)NC(=O)c2ccccc2)c1` gave an IC50 of 25.7 nM.
`COc1ccc(C(=O)NC(=S)Nc2ccc(S(N)(=O)=O)cc2)cc1` displayed a 50% inhibitory concentration (IC50) of 0.47 nM.
For the compound `COc1ccccc1C(=O)NC(=S)Nc1cccc(S(N)(=O)=O)c1`, the 50% inhibitory concentration (IC50) amounted to 54.3 nM.
Compound `NS(=O)(=O)c1cccc(NC(=S)NC(=O)c2ccc(Cl)cc2)c1` showed an IC50 of 42.2 nM.
On the same count and under the same terms, next, `NS(=O)(=O)c1ccc(NC(=S)NC(=O)c2ccccc2Cl)cc1`: 3.42 nM; `NS(=O)(=O)c1cccc(NC(=S)NC(=O)c2ccc(Cl)cc2Cl)c1`: 4.42 nM; `COc1ccc(C(=O)NC(=S)Nc2cccc(S(N)(=O)=O)c2)cc1`: 25.5 nM.
The same measure, in the same setting: under `NS(=O)(=O)c1cccc(NC(=S)NC(=O)c2ccccc2Cl)c1` stands 19 nM; under `NS(=O)(=O)c1ccc(NC(=S)NC(=O)c2ccc(Cl)cc2Cl)cc1`, 0.12 nM; under `NS(=O)(=O)c1ccc(NC(=S)NC(=O)c2ccc([N+](=O)[O-])cc2)cc1`, 0.48 nM.
